Tests used:
[1] = system: HCT-116; test: Cell cycle arrest in human HCT116 cells assessed as accumulation at sub G1 phase at 5 uM after 24 hrs by propidium iodide staining-based flow cytometric analysis relative to control; assay type: functional
Procedure, shortened: (§1)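 HCT-116 cells seeded at 2 × 10^5 per well in six-well plates, treated 24 h with compound at 2.5, 5 or 10 μM alongside untreated control, then harvested, fixed in cold 70% ethanol and stained with PI solution (final 50 μg/mL PI, 0.1 mg/mL RNase A, 0.05% Triton X-100) for 40 min at 37 °C. Phase distribution read by flow cytometry.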

[2] = system: HCT-116; test: Cell cycle arrest in human HCT116 cells assessed as accumulation at S phase at 10 uM after 24 hrs by propidium iodide staining-based flow cytometric analysis (reference value: 36.3%); assay type: functional; procedure, shortened: as §1
[3] = system: HCT-116; test: Cell cycle arrest in human HCT116 cells assessed as accumulation at G2/M phase at 2.5 uM after 24 hrs by propidium iodide staining-based flow cytometric analysis (reference value: 15.6%); assay type: functional; procedure, shortened: as §1
[4] = system: HCT-116; test: Cell cycle arrest in human HCT116 cells assessed as accumulation at S phase at 2.5 uM after 24 hrs by propidium iodide staining-based flow cytometric analysis (reference value: 36.3%); assay type: functional; procedure, shortened: as §1
[5] = system: HCT-116; test: Cell cycle arrest in human HCT116 cells assessed as accumulation at S phase at 5 uM after 24 hrs by propidium iodide staining-based flow cytometric analysis (reference value: 36.3%); assay type: functional; procedure, shortened: as §1
[6] = system: HeLa; test: Antiproliferative activity against human HeLa cells after 72 hrs by MTT assay; assay type: functional, cell-based
[7] = target: Histone deacetylase (Homo sapiens) (UniProt Q13547+O15379+Q9UBN7+Q92769+Q9UQL6+Q8WUI4+Q9BY41+Q96DB2+P56524+Q9UKV0+Q969S8); details: HeLa, at 1 µM
[8] = system: HCT-116; test: Cell cycle arrest in human HCT116 cells assessed as accumulation at sub G1 phase at 2.5 uM after 24 hrs by propidium iodide staining-based flow cytometric analysis relative to control; assay type: functional; procedure, shortened: as §1
[9] = system: HCT-116; test: Antiproliferative activity against human HCT116 cells after 72 hrs by MTT assay; assay type: functional, cell-based; details: HCT-116, 72 h
[10] = system: HCT-116; test: Cell cycle arrest in human HCT116 cells assessed as accumulation at G1 phase at 10 uM after 24 hrs by propidium iodide staining-based flow cytometric analysis (reference value: 48.1%); assay type: functional; procedure, shortened: as §1
[11] = target: Histone deacetylase; test: Inhibition of HDAC in human HeLa cell nuclear extract using fluor de Lys as substrate after 15 mins by fluorimetric analysis; assay type: protein assay
Procedure, shortened: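 Fluorimetric HDAC kit assay: HeLa nuclear extract (15 μL) combined with 10 μL of 5× compound, then 25 μL fluorogenic substrate added; deacetylation ran 15 min at room temperature and was stopped with TSA-containing developer. Fluorescence read after a further 15 min at excitation 360 nm, emission 460 nm.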

[12] = system: HCT-116; test: Cell cycle arrest in human HCT116 cells assessed as accumulation at sub G1 phase at 10 uM after 24 hrs by propidium iodide staining-based flow cytometric analysis relative to control; assay type: functional; procedure, shortened: as §1
[13] = system: HCT-116; test: Cell cycle arrest in human HCT116 cells assessed as accumulation at G1 phase at 2.5 uM after 24 hrs by propidium iodide staining-based flow cytometric analysis (reference value: 48.1%); assay type: functional; procedure, shortened: as §1
[14] = system: HCT-116; test: Cell cycle arrest in human HCT116 cells assessed as accumulation at G2/M phase at 5 uM after 24 hrs by propidium iodide staining-based flow cytometric analysis (reference value: 15.6%); assay type: functional; procedure, shortened: as §1
[15] = system: HCT-116; test: Cell cycle arrest in human HCT116 cells assessed as accumulation at sub G1 phase after 24 hrs by propidium iodide staining-based flow cytometric analysis; assay type: functional; procedure, shortened: as §1
[16] = system: HCT-116; test: Cell cycle arrest in human HCT116 cells assessed as accumulation at G2/M phase at 10 uM after 24 hrs by propidium iodide staining-based flow cytometric analysis (reference value: 15.6%); assay type: functional; procedure, shortened: as §1
[17] = system: MCF7; test: Antiproliferative activity against human MCF7 cells after 72 hrs by MTT assay; assay type: functional, cell-based; details: MCF7, 72 h
[18] = system: HCT-116; test: Cell cycle arrest in human HCT116 cells assessed as accumulation at G1 phase at 5 uM after 24 hrs by propidium iodide staining-based flow cytometric analysis (reference value: 48.1%); assay type: functional; procedure, shortened: as §1

SMILES | IC50 [6] [µM] | inhibition [7] [%] | IC50 [9] [µM] | IC50 [11] [µM] | IC50 [17] [µM] | other results
O=C(CCCCCCCCOc1cccc(-c2nc(N3CCOCC3)c3sccc3n2)c1)NO | 20 | 40.6 | > 20 |  | > 20 | 
O=C(CCCCCOc1ccc(-c2nc(N3CCOCC3)c3sccc3n2)cc1)NO | 12 | 18.8 | 14 |  | > 20 | 
O=C(CCCCCCCCOc1ccc(-c2nc(N3CCOCC3)c3sccc3n2)cc1)NO | 19 | 25.4 | 10.1 |  | 18 | 
O=C(CCCCCCCOc1cccc(-c2nc(N3CCOCC3)c3sccc3n2)c1)NO | 11.9 | 72 | 6.1 | 0.61 | 11 | 
O=C(CCCCCCCOc1ccc(-c2nc(N3CCOCC3)c3sccc3n2)cc1)NO | 7.4 | 73.8 | 2.9 | 0.49 | 10 | 

Now those with a lower IC50 [6], led by results:

IC50 [6] [µM] | inhibition [7] [%] | IC50 [9] [µM] | IC50 [11] [µM] | IC50 [17] [µM] | SMILES | other results
4 | 76.8 | 4 | 0.38 | 4.8 | O=C(CCCCCCOc1cccc(-c2nc(N3CCOCC3)c3sccc3n2)c1)NO | Activity [1]: 42.2%; Activity [2]: 20.8%; Activity [3]: 16.8%; Activity [4]: 15.2%; Activity [5]: 18.9%; Activity [8]: 30.5%; Activity [10]: 50.3%; Activity [12]: 44.5%; Activity [13]: 68.1%; Activity [14]: 31.4%; Activity [15]: Dose-dependent effect; Activity [16]: 26.5%; Activity [18]: 49.7%
3 | 61.7 | 5.5 |  | 5.2 | O=C(CCCCCCOc1ccc(-c2nc(N3CCOCC3)c3sccc3n2)cc1)NO | 
2.4 | 18.7 | 12.2 |  | 9.9 | O=C(CCCCCOc1cccc(-c2nc(N3CCOCC3)c3sccc3n2)c1)NO | 

— ChEMBL document CHEMBL3097997, “Synthesis and anticancer activities of thieno[3,2-d]pyrimidines as novel HDAC inhibitors” (Bioorg Med Chem, 2014)
